CR mimetic SO: reduction of superoxide in aged yeast, primary screen, HTS; AID 2690, 2010; S. cerevisiae aged cells, superoxide DHE fluorescence; stronger effect = lower value; 0.18% of 330,000 active; superoxide response (% of plate mean), % at 10 µM;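 active = superoxide response under a set limit, about three screen SD below normal, cut at about 65% in these data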;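 also: yeast aged for seven days with compound at 30 °C before DHE staining; 100% = average MFI of all compound-treated wells on the plate with controls excluded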
S1P3 antagonist: S1P3 receptor antagonists, primary screen, cell-based. CHO S1P3 NFAT-BLA reporter, FRET fluorescence, antagonist mode. 0.27% of 170,000 active. Sphingosine 1-phosphate receptor 3 (Homo sapiens), Q99500. inhibition, % at 4.98 µM;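 active = inhibition above the plate cutoff, the mean inhibition of test wells on that plate plus 3 SD, cut at about 28% in these data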;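 also: cells challenged with S1P at its EC80 of 0.8 µM; blue over green emission ratio from cleaved BLA substrate after 4 h stimulation; 0% = S1P-stimulated wells and 100% = unstimulated DMSO-only wells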
Target sequence (Q99500 whole entry, looked up): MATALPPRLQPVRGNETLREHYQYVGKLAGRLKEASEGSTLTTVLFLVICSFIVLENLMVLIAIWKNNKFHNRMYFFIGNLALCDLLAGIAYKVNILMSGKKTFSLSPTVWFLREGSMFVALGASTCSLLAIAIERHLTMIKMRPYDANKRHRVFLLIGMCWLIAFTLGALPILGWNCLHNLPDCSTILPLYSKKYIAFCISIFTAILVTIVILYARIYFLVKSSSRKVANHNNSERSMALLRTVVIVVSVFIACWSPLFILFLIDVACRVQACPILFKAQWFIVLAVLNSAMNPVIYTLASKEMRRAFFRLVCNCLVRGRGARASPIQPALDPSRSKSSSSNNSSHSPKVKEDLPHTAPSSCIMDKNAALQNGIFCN
T cell modulator: modulators of CD8 T cell-vesicle binding, primary screen, mouse 2C CD8+ T cells, flow cytometry. 2C CD8+ T cell-vesicle binding; stronger effect = lower value. response (vesicle binding), % at 7 µM. 0.068% of 330,000 active. AID 2052, 2009;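 active = response, share of CD8 T cells binding vesicles, and their 90th percentile fluorescence all below set limits, cut at about 80% in these data, passing the limit was not always enough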;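 also: values below 100% mean blocked vesicle binding to the CD8+ T cells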
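System: murine 2C transgenic CD8+ T lymphocytes; also added: QL9-loaded Drosophila micro-vesicles; times: binding 1.5 h at 37 °C; measured by: flow cytometry, PE anti-B7-1 (FL2) versus Alexa647 anti-CD8 (FL8), PFA-fixed; control set: Peptide-free naked vesicles (low) and QL9 vesicles with 0.7% DMSO vehicle (high)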
* hit, by the source's call; i = inactive; . = no result shown. Rows were chosen to be rich in hits. Some 0.41% of all compounds tested hit in one or more screens of this group.

SMILES	CR mimetic SO	S1P3 antagonist	T cell modulator
Cc1nc(CNC(=O)C2CCC(=O)N(CCc3ccc(Cl)cc3)C2)sc1C (stereo not given)	96	.	47*
COc1ccc2c(c1)CCc1c(C(=O)NCc3cccnc3)noc1-2	81	70*	i
CC(C(=O)Nc1cccnc1)c1ccc([N+](=O)[O-])cc1 (stereo not given)	100	-11	230
Cc1ccc(C(=O)N[C@H](C(=O)NC2CCCCCCC2)C(C)C)cc1	85	.	280
CCCc1cc(=O)[nH]c(Nc2ccc(OC)c(Cl)c2)n1	91	92*	376
COc1ccc(-c2cccc(-c3nc4ccc(Cl)cn4c3NC3CCCCC3)c2)cc1	74	.	312
Cc1ccccc1N1CCN(C2CCCN(C(=O)CCC3(C)CC3)C2)CC1 (stereo not given)	106	.	990
CCCn1c(SCC(=O)Nc2ccccc2OC)nnc1-c1ccco1	87	.	429
COc1nc(Nc2ccc(C(C)C)cc2)nc(OC)n1	116	.	0.0*
c1ccc(COc2ccc(OCCN3CCCC3)cc2)cc1	80	-2	332
CCc1ccccc1NC1c2ccccc2C(=O)N1Cc1ccco1 (stereo not given)	104	75*	737
Cc1ccc(C(=O)OCC(=O)N2CCC(c3ccccc3)=N2)cc1	100	.	279
CC(=O)c1csc(-c2cccc(-c3nc4ccc(Cl)cn4c3NC3CCCCC3)c2)c1	106	.	0.0*
CC(C)(C)OC(=O)C[C@@H]1C/C=C\C[C@H](CC(=O)NCCO)C(=O)NC[C@H](c2ccccc2)OC1=O	88	.	327
COC(=O)/C(=N/Nc1ccccc1)N1CCCc2ccccc21	103	0	142
COc1cccc(CN(Cc2ccco2)C(c2ccc(F)cc2)c2nnnn2C(C)(C)C)c1 (stereo not given)	103	64*	139
CSCCC(NS(=O)(=O)c1ccccc1F)C(=O)N1CCCCCCC1 (stereo not given)	104	.	121
C=CCN(c1ccccc1)S(=O)(=O)c1cccc(C(=O)Nc2cccc(C)n2)c1	103	.	336
COc1cc(C2c3[nH]c4ccccc4c3C[C@H]3C(=O)N(C4CC4)CC(=O)N23)ccc1OC(C)C (stereo not given in full)	101	.	163
CC(=O)Nc1nnc(S(=O)(=O)N2CCN(c3ccc([N+](=O)[O-])cc3Cl)CC2)s1	124	.	985
COC(=O)/C(=N/Nc1ccc(C)cc1)N1CCCc2ccccc21	63*	15	441
COc1cc2c(cc1OC)C(c1ccccc1O)NCC2 (stereo not given)	105	.	227
CCCCn1c(Nc2ccccc2)nc2ccccc21	82	.	728
CCCn1c(Nc2nc3ccccc3n2C)nc2ccccc21	69	58*	886
CN1CCN(c2nc(-c3cc4ccccc4o3)cs2)CC1	114	-10	234
SMILES	CR mimetic SO	S1P3 antagonist	T cell modulator
Cc1cccc(N(C(=O)c2snc(C(N)=O)c2N)C(C(=O)NCC2CCCO2)c2ccc(N(C)C)cc2)c1C (stereo not given)	95	.	0.0*
S=C(Nc1ccccc1Cl)Nc1ccc(Cl)cc1Cl	101	.	242
CC1CCCC(C)N1C(=O)CNCc1ccc2c(c1)OCO2 (stereo not given)	85	.	194
COc1cc(C2=NOC(C(=O)NC3CCCCC3)C2)cc(OC)c1OC (stereo not given)	149	96*	404
O=C(O)c1ccc(S(=O)(=O)c2ccc3c(c2)C(=O)N(Cc2ccco2)C3=O)cc1	109	106*	468
O=C(COC(=O)C1CC1)NCc1ccc(Cl)cc1Cl	99	.	270
Cc1cc(C)cc(NC(=O)C2CCN(S(=O)(=O)c3c(C)n[nH]c3C)CC2)c1	90	-25	622
Cc1cccc(NC(=O)c2nc[nH]c2C(=O)N[C@@H](C)C(=O)OCc2ccccc2)c1	87	.	569
CCOC(=O)c1c(C)[nH]c(C)c1S(=O)(=O)N1CCN(c2cccc(C)c2)C(C)C1 (stereo not given)	80	.	454
CN(C)S(=O)(=O)c1ccc(C(=O)NCCc2ccco2)cc1	101	.	66*
O=C(/C=C/c1cccs1)NNC(=O)c1ccccc1	98	.	31*
Cc1ccc(S(=O)(=O)Nc2ccccc2C=Nc2cccc(C)c2C)cc1	115	-9	0.0*
COc1ccc(OC)c(S(=O)(=O)Nc2ccc(F)cc2)c1	103	.	347
COc1ccc(CNC(=O)COC(=O)CCCOc2ccc(Cl)cc2Cl)cc1	117	-6	289
N#C/C(=C(/O)c1ccco1)c1nc2ccccc2s1	142	-20	393
COc1cc(OC)cc(-c2c(-c3ccc(F)cc3)c3cc(-c4ccc(SC)cc4)ccc3n2C)c1	128	.	325
C=CCN1C(=O)C(Cc2ccc(Br)cc2)S/C1=N\N=C\c1ccco1 (stereo not given)	100	.	445
COc1ccc(C2CC(c3ccc4ccccc4c3)=NN2C(=O)CNC2CCCCC2)cc1 (stereo not given)	92	-11	256
COc1ccccc1NC(=O)C1CCCN(S(=O)(=O)c2ccc(-n3cnnn3)cc2)C1 (stereo not given)	96	.	158
CCCS(=O)(=O)N1CCN(C(=O)c2cc(OC)cc(OC)c2)CC1	95	95*	196
CCOc1ccccc1NC(=O)CSc1nnnn1C1CCCC1	110	.	450
Cc1cc(S(=O)(=O)NCc2cccnc2)ccc1-n1cnnn1	91	-30	41
COc1ccc(NC(=S)NCc2ccccc2)c(OC)c1	111	.	238
CC(=O)OC[C@]12CC[C@H]3[C@@](C)(CC[C@H]4C(C)(C)CCC[C@]34C)[C@@H]1C[C@@H](C1=CC(=O)O[C@@H]1OC(C)=O)O2	114	.	0.0*
COc1ccc(CC(=O)Nc2ccccc2C(=O)N2CCCC2)cc1	91	.	440
SMILES	CR mimetic SO	S1P3 antagonist	T cell modulator
Cc1ccc(CNC(=O)CO/N=C/c2ccc(C(C)(C)C)cc2)cc1	110	-6	205
CCOC(=O)N1CCN(C(=O)c2ccc(CS(=O)Cc3ccc(C)cc3)o2)CC1 (stereo not given)	69	.	43*
CCN1CCc2c(sc(NC(=O)Nc3ccc(Cl)c(Cl)c3)c2C(N)=O)C1	94	29*	563
O=[N+]([O-])c1cc(S(=O)(=O)NCCN2CCOCC2)ccc1Cl	101	.	207
CN(C)c1nc(N)nc(-c2nc3ccccc3s2)n1	101	60*	i
Cc1ccc(-n2ncc3c(N4CCN(c5ccccc5)CC4)ncnc32)c(C)c1	104	.	329
O=C(c1ccc2nc[nH]c2c1)N1CCN(c2cccc(Cl)c2)CC1	97	.	367
O=C(N[C@H]1C/C=C\C[C@@H](CC(=O)N(CCO)Cc2ccccc2)C(=O)N2CCC[C@@H]2COC1=O)OCC1c2ccccc2-c2ccccc21	96	.	0.0*
O=C(NCCS(=O)(=O)N1CCN(c2ccccc2)CC1)C1CCCC1	70	.	445
CN(Cc1ccccc1)C(=O)COc1cc(Cl)ccc1Cl	78	.	217
COc1ccc2c(COC(=O)CNS(=O)(=O)c3ccc(C)c(C)c3)cc(=O)oc2c1	122	.	295
Cc1ccc(Cn2nc(C)c(C(=O)NCC(c3ccc(F)cc3)N3CCOCC3)c2Cl)cc1 (stereo not given)	111	.	639
COC(=O)[C@]1(C)N[C@H](CN(C)C(C)=O)[C@@H]2C(=O)N(Cc3ccccc3)C(=O)[C@@H]21	104	.	375
CC1(C)SC[C@H](C(=O)Nc2cccc(Cl)c2)N1C=O	105	-6	52*
Cc1ccc(S(=O)(=O)Nc2ccccc2/C=N/c2nc3ccccc3n2C)cc1	84	7	408

Compound activity: PubChem, several laboratories
